Reference: ChEMBL document CHEMBL4145684 (J Med Chem, 2018)
Blank lines part the entries; values can stand above or below the molecule they belong to. Calls of active or inactive are those of the source. The rule behind the calls is not given here.

Columns and labels:
MCF7 [1] = test: Antiproliferative activity against human MCF7 cells assessed as reduction in cell proliferation in RPMI containing 10% FBS incubated for 5 days by Cell-titer-Glo assay; format: functional, cell-based; conditions: MCF7, 120 h
Procedure, shortened: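 MCF-7 cells, 640/well in RPMI with 10% FBS and 20 mM HEPES, adhered overnight; 10-point 1:5 dilution series (10–0.000005 µM final) for 5 days. CellTiter-Glo luminescence, cell-free medium background subtracted, percent viability vs untreated cells; n ≥ 3.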

Estrogen receptor [2] = target: T1, Estrogen receptor (Homo sapiens, UniProt P03372); test: Induction of ERalpha degradation in human MCF7 cells in phenol red free RPMI medium containing 5% charcoal dextran-treated FBS incubated for 4 hrs by SP1 and anti-ER rabbit monocolnal antibody based in-cell Western assay
T1 sequence (P03372 whole entry): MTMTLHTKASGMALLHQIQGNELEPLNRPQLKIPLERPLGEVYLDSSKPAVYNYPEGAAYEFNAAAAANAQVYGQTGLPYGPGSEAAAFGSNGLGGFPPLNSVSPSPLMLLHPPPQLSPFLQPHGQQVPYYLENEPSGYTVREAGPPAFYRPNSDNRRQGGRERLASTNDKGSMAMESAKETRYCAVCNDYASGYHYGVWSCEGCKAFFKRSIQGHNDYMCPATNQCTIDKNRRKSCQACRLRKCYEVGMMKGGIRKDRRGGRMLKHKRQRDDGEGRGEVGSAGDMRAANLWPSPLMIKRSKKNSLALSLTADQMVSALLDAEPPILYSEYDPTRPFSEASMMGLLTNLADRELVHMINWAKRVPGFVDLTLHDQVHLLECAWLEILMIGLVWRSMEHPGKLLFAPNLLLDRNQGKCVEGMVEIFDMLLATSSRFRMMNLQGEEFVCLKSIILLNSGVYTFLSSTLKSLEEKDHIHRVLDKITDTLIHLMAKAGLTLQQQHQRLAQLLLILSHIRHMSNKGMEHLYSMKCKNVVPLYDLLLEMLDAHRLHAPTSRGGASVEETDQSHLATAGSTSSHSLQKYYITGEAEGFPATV

[3] = AUC in mouse at 10 mg/kg, po; format: ADME, organism-based; conditions: in vivo
Procedure, shortened: (§1)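 Mouse or rat PK: single intravenous dose 3 mg/kg or oral dose 10 mg/kg, vehicle PEG400/PVP/Tween 80/0.5% CMC in water (9:0.5:0.5:90).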

Estrogen receptor [4] = target: T1, Estrogen receptor; test: Binding affinity to ERalpha (unknown origin)
[5] = AUC in human MCF7 cells xenografted nu/nu mouse implanted with 17beta-estradiol time release pellets dosed orally once daily for 4 weeks; format: ADME, organism-based; conditions: in vivo, po
[6] = AUC (0 to infinity) in rat at 10 mg/kg, po; format: ADME, organism-based; set-up: dose 10 mg/kg, route oral, time infinity; conditions: in vivo
[7] = AUC (0 to infinity) in mouse at 10 mg/kg, po; format: ADME, organism-based; set-up: dose 10 mg/kg, route oral, time infinity; conditions: in vivo
[8] = Cmax in rat at 10 mg/kg, po; format: ADME, organism-based; set-up: dose 10 mg/kg, route oral; conditions: in vivo; procedure, shortened: as §1
Rattus norvegicus [9] = test: Reduction in uterine wet weight in ethynyl estradiol-stimulated CD-IGS rat at 1 mg/kg, po dosed daily for 3 days by gavage followed 15 mins later by 0.1 mg/kg, po ethynyl estradiol and measured 24 hrs after last dose by immature rat uterine wet weight assay; format: functional
Procedure, shortened: (§2)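 Female immature CD-IGS rats, 21 days old on arrival; oral gavage of vehicle or compound daily for 3 days, ethynyl estradiol 0.1 mg/kg orally 15 min after each dose. Day 4, 24 h post-dose, plasma taken, then uterus removed and weighed. Reduction = 100 x (VehicleEE – Cpd)/(VehicleEE – Vehicle).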

[10] = Oral bioavailability in rat at 10 mg/kg; format: ADME, organism-based; conditions: in vivo; procedure, shortened: as §1
Rattus norvegicus [11] = test: Reduction in uterine wet weight in ethynyl estradiol-stimulated CD-IGS rat at 10 mg/kg, po dosed daily for 3 days by gavage followed 15 mins later by 0.1 mg/kg, po ethynyl estradiol and measured 24 hrs after last dose by immature rat uterine wet weight assay; format: functional; procedure, shortened: as §2
[12] = Half life in rat at 3 mg/kg, iv; format: ADME, organism-based; conditions: in vivo; procedure, shortened: as §1
[13] = Volume of distribution at steady state in rat at 3 mg/kg, iv; format: ADME, organism-based; conditions: in vivo, read-out: Vdss; procedure, shortened: as §1
[14] = Half life in mouse at 3 mg/kg, iv; format: ADME, organism-based; conditions: in vivo; procedure, shortened: as §1
[15] = Clearance in rat at 3 mg/kg, iv; format: ADME, organism-based; conditions: in vivo; procedure, shortened: as §1
[16] = Clearance in mouse at 3 mg/kg, iv; format: ADME, organism-based; conditions: in vivo; procedure, shortened: as §1
[17] = Volume of distribution at steady state in mouse at 3 mg/kg, iv; format: ADME, organism-based; conditions: in vivo, read-out: Vdss; procedure, shortened: as §1
[18] = Cmax in mouse at 10 mg/kg, po; format: ADME, organism-based; set-up: dose 10 mg/kg, route oral; conditions: in vivo; procedure, shortened: as §1
Rattus norvegicus [19] = test: In-vivo inverse agonist activity at ERalpha in CD-IGS rat assessed as reduction in uterine wet weight at 10 mg/kg, po dosed daily for 3 days by gavage and measured 24 hrs after last dose by immature rat uterine wet weight assay relative to basal level; format: functional, organism-based
Procedure, shortened: (§3)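 Immature CD-IGS rats given compound orally for 3 days without ethynyl estradiol (agonist mode); on day 4, 24 h after dosing, uterus removed and weighed; wet weight normalized to total body weight.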

[20] = Oral bioavailability in mouse at 10 mg/kg; format: ADME, organism-based; conditions: in vivo; procedure, shortened: as §1
MCF7 [21] = test: Antitumor activity against human MCF7 cells xenografted in nu/nu mouse model of tamoxifen-resistant breast cancer xenograft implanted with 17beta-estradiol time release pellets assessed as reduction tumor volume at 60 mg/kg, po qd for 4 weeks; format: functional, organism-based
Procedure, shortened: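 Female nu/nu mice with 0.72 mg 60-day 17β-estradiol pellets bearing MCF-7 tumors, pretreated with oral tamoxifen citrate; at ~150-250 mm3 (mean 200 mm3) randomized, tamoxifen stopped, then dosed daily for 4 weeks; tumor volume (length x width2/2) and body weight twice weekly.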

MCF7 [22] = test: Antitumor activity against human MCF7 cells xenografted in nu/nu mouse model of tamoxifen-sensitive breast cancer xenograft implanted with 17beta-estradiol time release pellets assessed as reduction tumor volume at 6 mg/kg, po qd for 4 weeks; format: functional, organism-based
[23] = Clearance in Sprague-Dawley rat at 1 mg/kg, iv; format: ADME, organism-based; conditions: in vivo
[24] = Oral bioavailability in Sprague-Dawley rat at 2 mg/kg; format: ADME, organism-based; conditions: in vivo
Rattus norvegicus [25] = test: In-vivo agonist activity at ERalpha in CD-IGS rat assessed as increase in uterine wet weight at 10 mg/kg, po dosed daily for 3 days by gavage and measured 24 hrs after last dose by immature rat uterine wet weight assay; format: functional, organism-based; procedure, shortened: as §3

SMILES: CC1=C(c2cccc(F)c2)C(c2ccc(OC[C@H](C)N3CC[C@@H](C)C3)cc2)Oc2ccc(O)cc21 (some centres not stated)
- IC50 (MCF7 [1]): 1 nM
- IC50 (Estrogen receptor [2]): 0.5 nM
- AUC [3]: 350 ng·h/mL

SMILES: CC1=C(c2cccc(O)c2)[C@@H](c2ccc(OC[C@H](C)N3CC[C@@H](C)C3)cc2)Oc2ccc(O)cc21
- IC50 (MCF7 [1]): 59 nM
- IC50 (Estrogen receptor [4]): 136 nM
- IC50 (Estrogen receptor [2]): 9.7 nM

SMILES: CC1=C(c2ccc(O)cc2)[C@H](c2ccc(OCCN3CCCCC3)cc2)Oc2cc(O)ccc21 [ACOLBIFENE]
- AUC [3]: 90 ng·h/mL

SMILES: CC1=C(c2cccc(O)c2)C(c2ccc(OCCN3CC(C)C3)cc2)Oc2ccc(O)cc21 (configuration not stated)
- IC50 (Estrogen receptor [2]; mcf7): 0.3 nM

SMILES: CC1=C(c2ccc(S(C)(=O)=O)cc2)C(c2ccc(OC[C@H](C)N3CC[C@@H](C)C3)cc2)Oc2ccc(O)cc21 (some centres not stated)
- IC50 (MCF7 [1]): 27 nM
- IC50 (Estrogen receptor [2]): 5.7 nM

SMILES: Oc1ccc([C@H]2Sc3ccc(O)cc3O[C@H]2c2ccc(OCCN3CCCCC3)cc2)cc1
- clearance [23]: 154 mL/min/kg
- bioavailability [24]: 0%

SMILES: CC1=C(c2cccc(O)c2)C(c2ccc(OCCN3CCCCCC3)cc2)Oc2ccc(O)cc21 (configuration not stated)
- IC50 (MCF7 [1]): 0.2 nM
- IC50 (Estrogen receptor [2]): 0.2 nM

SMILES: CC1=C(c2cccc(O)c2)C(c2ccc(OC[C@H](C)N3CC[C@@H](C)C3)cc2)Oc2cc(O)ccc21 (some centres not stated)
- IC50 (MCF7 [1]): 0.3 nM
- IC50 (Estrogen receptor [2]): 0.2 nM
- AUC [3]: 50 ng·h/mL

SMILES: CC1=C(c2cccc(C#N)c2)C(c2ccc(OC[C@H](C)N3CC[C@@H](C)C3)cc2)Oc2ccc(O)cc21 (some centres not stated)
- IC50 (MCF7 [1]): 2.6 nM
- IC50 (Estrogen receptor [2]): 0.7 nM

SMILES: CC1=C(c2cccc(O)c2)C(c2ccc(OC[C@@H](C)N3CCCC3)cc2)Oc2ccc(O)cc21 (some centres not stated)
- Activity (Rattus norvegicus [25]): Active
- inhibition (INH) (Rattus norvegicus [11]): 84%
- IC50 (MCF7 [1]): 0.2 nM
- IC50 (Estrogen receptor [2]): 0.3 nM

Second part, led by results:

- IC50 (MCF7 [1]): 0.2 nM
- IC50 (Estrogen receptor [2]): 0.3 nM
SMILES: CC1=C(c2cccc(O)c2)C(c2ccc(OCCN3CCC3)cc2)Oc2ccc(O)cc21 (configuration not stated)

- IC50 (MCF7 [1]): 0.2 nM
- IC50 (Estrogen receptor [2]): 0.2 nM
SMILES: CC1=C(c2cccc(O)c2)C(c2ccc(OCCN3CCC(C)CC3)cc2)Oc2ccc(O)cc21 (configuration not stated)

- IC50 (MCF7 [1]): 0.2 nM
- IC50 (Estrogen receptor [2]): 0.3 nM
SMILES: CC1=C(c2cccc(O)c2)C(c2ccc(OC[C@@H](C)N3CC[C@@H](C)C3)cc2)Oc2ccc(O)cc21 (some centres not stated)

- IC50 (MCF7 [1]): 0.1 nM
- IC50 (Estrogen receptor [2]): 0.9 nM
SMILES: CC1=C(c2cccc(O)c2)C(c2ccc(OC[C@H](C)N3CCC3)cc2)Oc2ccc(O)cc21 (some centres not stated)

- IC50 (MCF7 [1]): 0.2 nM
- IC50 (Estrogen receptor [2]): 0.4 nM
SMILES: CC1=C(c2cccc(O)c2)C(c2ccc(OCCN3CC[C@@H](C)C3)cc2)Oc2ccc(O)cc21 (some centres not stated)

- IC50 (MCF7 [1]): 0.1 nM
- IC50 (Estrogen receptor [2]): 0.2 nM
SMILES: CC1=C(c2cccc(O)c2)C(c2ccc(OC[C@H](C)N3CCCCC3)cc2)Oc2ccc(O)cc21 (some centres not stated)

- AUC at 672 h [5]: 4600 ng·h/mL
- AUC(0-inf) [6]: 930 ng·h/mL
- AUC(0-inf) [7]: 590 ng·h/mL
- Cmax [8]: 140 ng/mL
- bioavailability [10]: 18%
- half-life [12]: 2.9 h
- Vd [13]: 8 L/kg
- half-life [14]: 3.6 h
- clearance [15]: 33 mL/min/kg
- clearance [16]: 38 mL/min/kg
- Vd [17]: 6.2 L/kg
- Cmax [18]: 100 ng/mL
- IC50 (MCF7 [1]): 0.2 nM
- IC50 (Estrogen receptor [4]): 5.1 nM
- IC50 (Estrogen receptor [2]): 0.2 nM
- bioavailability [20]: 13%
- AUC [3]: 590 ng·h/mL
SMILES: CC1=C(c2cccc(O)c2)C(c2ccc(OC[C@H](C)N3CC[C@@H](C)C3)cc2)Oc2ccc(O)cc21 (some centres not stated)
- inhibition (INH) (Rattus norvegicus [9]): 99%
- inhibition (INH) (Rattus norvegicus [11]): 111%
- Activity (Rattus norvegicus [19]): Active
- Activity (MCF7 [21]): Active
- Activity (MCF7 [22]): Active
